# In ChEMBL document CHEMBL5724801, “EUbOPEN Chemogenomics Library - Multiplex” (2024):
# “And” between values parts separate entries of the source, which are not always exact repeats. Equal values may be shown once.
# Tested on: U2OS
# Experiment: Multiplex assay against U2OS
# Type: toxicity, cell-based
# Details: human
# How it was run: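 Compound was added to live cells that had been stained at seeding with Hoechst33342, BioTracker Green Microtubule Cytoskeleton Dye, MitoTracker Red and Annexin V Alexa Fluor 680, and imaging followed on a CQ1 microscope at 37°C and 5% CO2. CellPathfinder machine-learning gating divided cells into Hoechst high-intensity objects or normal cells, normal cells into healthy, pyknosed or fragmented nuclei, and pyknosed cells into mitotic or apoptotic. Tubulin, mitochondrial-mass and membrane-permeability phenotypes are per cents of healthy-nucleus cells.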
# [1] = 12 h, 1 µM, compound concentration 1 uM
# [2] = 12 h, 10 µM, compound concentration 10 uM
# [3] = 24 h, 1 µM, compound concentration 1 uM
# [4] = 24 h, 10 µM, compound concentration 10 uM
# [5] = 48 h, 1 µM, compound concentration 1 uM
# [6] = 48 h, 10 µM, compound concentration 10 uM
smiles,measurement,setting,value
Cc1nn(C)c2nc(NNC(=O)Nc3cc(Cl)nc(Cl)c3)cc(C(C)C)c12,Population Apoptotic (%),[1],76% and 72%
same,Population Fragmented Nuclei (%),[1],23% and 14%
same,Population Healthy Nuclei (%),[1],66% and 76%
same,Population Hoechst High Intensity Objects (%),[1],1% and 2%
same,Population Membrane Permeable-Phenotype (%),[1],5% and 10%
same,Population Mitochondria Different-Phenotype (%),[1],3% and 7%
same,Population Mitotic Cells (%),[1],24% and 27%
same,Population Normal (%),[1],98% and 97%
same,Population Pyknosed Nuclei (%),[1],9% and 8%
same,Population Tubulin-Different-Phenotype (%),[1],2% and 7%
same,Total Cell Count,[1],268 and 131
same,Population Apoptotic (%),[2],77% and 47%
same,Population Fragmented Nuclei (%),[2],21% and 15%
same,Population Healthy Nuclei (%),[2],56% and 63%
same,Population Hoechst High Intensity Objects (%),[2],7% and 4%
same,Population Membrane Permeable-Phenotype (%),[2],75% and 57%
same,Population Mitochondria Different-Phenotype (%),[2],46% and 63%
same,Population Mitotic Cells (%),[2],22% and 52%
same,Population Normal (%),[2],92% and 95%
same,Population Pyknosed Nuclei (%),[2],21%
same,Population Tubulin-Different-Phenotype (%),[2],80% and 77%
same,Total Cell Count,[2],222 and 104
same,Population Apoptotic (%),[3],80% and 93%
same,Population Fragmented Nuclei (%),[3],20% and 17%
same,Population Healthy Nuclei (%),[3],71% and 73%
same,Population Hoechst High Intensity Objects (%),[3],0% and 2%
same,Population Membrane Permeable-Phenotype (%),[3],4% and 9%
same,Population Mitochondria Different-Phenotype (%),[3],2% and 4%
same,Population Normal (%),[3],99% and 97%
same,Population Pyknosed Nuclei (%),[3],8% and 9%
same,Population Tubulin-Different-Phenotype (%),[3],1% and 4%
same,Total Cell Count,[3],328 and 168
same,Population Apoptotic (%),[4],78% and 69%
same,Population Fragmented Nuclei (%),[4],19% and 16%
same,Population Healthy Nuclei (%),[4],49% and 61%
same,Population Hoechst High Intensity Objects (%),[4],5% and 2%
same,Population Membrane Permeable-Phenotype (%),[4],69% and 42%
same,Population Mitochondria Different-Phenotype (%),[4],58% and 51%
same,Population Mitotic Cells (%),[4],21% and 30%
same,Population Normal (%),[4],94% and 97%
same,Population Pyknosed Nuclei (%),[4],31% and 21%
same,Population Tubulin-Different-Phenotype (%),[4],77% and 57%
same,Total Cell Count,[4],218 and 110
same,Population Apoptotic (%),[5],88% and 86%
same,Population Fragmented Nuclei (%),[5],17% and 21%
same,Population Healthy Nuclei (%),[5],75% and 65%
same,Population Hoechst High Intensity Objects (%),[5],2% and 1%
same,Population Membrane Permeable-Phenotype (%),[5],4% and 8%
same,Population Mitochondria Different-Phenotype (%),[5],3% and 4%
same,Population Mitotic Cells (%),[5],11% and 13%
same,Population Normal (%),[5],97% and 98%
same,Population Pyknosed Nuclei (%),[5],7% and 12%
same,Population Tubulin-Different-Phenotype (%),[5],2% and 5%
same,Total Cell Count,[5],504 and 247
same,Population Apoptotic (%),[6],83% and 80%
same,Population Fragmented Nuclei (%),[6],24%
same,Population Healthy Nuclei (%),[6],43% and 48%
same,Population Hoechst High Intensity Objects (%),[6],9% and 6%
same,Population Membrane Permeable-Phenotype (%),[6],51%
same,Population Mitochondria Different-Phenotype (%),[6],46% and 63%
same,Population Mitotic Cells (%),[6],16% and 20%
same,Population Normal (%),[6],90% and 93%
same,Population Pyknosed Nuclei (%),[6],32% and 27%
same,Population Tubulin-Different-Phenotype (%),[6],49% and 57%
same,Total Cell Count,[6],244 and 115
CCOc1c2c(c(OCC)c3ncccc13)CN(c1ccc(CS(=O)(=O)NC(=O)Cc3ccccc3OC)cc1C)C2=O,Population Apoptotic (%),[1],64% and 100%
same,Population Fragmented Nuclei (%),[1],22% and 13%
same,Population Healthy Nuclei (%),[1],70% and 82%
same,Population Hoechst High Intensity Objects (%),[1],2% and 1%
same,Population Membrane Permeable-Phenotype (%),[1],7% and 9%
same,Population Mitochondria Different-Phenotype (%),[1],3%
same,Population Normal (%),[1],97% and 98%
same,Population Pyknosed Nuclei (%),[1],7% and 4%
same,Population Tubulin-Different-Phenotype (%),[1],2% and 6%
same,Total Cell Count,[1],189 and 93
same,Population Apoptotic (%),[2],81% and 80%
same,Population Fragmented Nuclei (%),[2],30% and 21%
same,Population Healthy Nuclei (%),[2],63% and 75%
same,Population Hoechst High Intensity Objects (%),[2],2%
same,Population Membrane Permeable-Phenotype (%),[2],5% and 8%
same,Population Mitochondria Different-Phenotype (%),[2],3% and 6%
same,Population Mitotic Cells (%),[2],18% and 20%
same,Population Normal (%),[2],97%
same,Population Pyknosed Nuclei (%),[2],6% and 3%
same,Population Tubulin-Different-Phenotype (%),[2],2% and 3%
same,Total Cell Count,[2],248 and 136
same,Population Apoptotic (%),[3],80% and 100%
same,Population Fragmented Nuclei (%),[3],21% and 19%
same,Population Healthy Nuclei (%),[3],71% and 76%
same,Population Hoechst High Intensity Objects (%),[3],3% and 1%
same,Population Membrane Permeable-Phenotype (%),[3],4% and 7%
same,Population Mitochondria Different-Phenotype (%),[3],0% and 4%
same,Population Mitotic Cells (%),[3],20% and 0%
same,Population Normal (%),[3],96% and 98%
same,Population Pyknosed Nuclei (%),[3],6% and 4%
same,Population Tubulin-Different-Phenotype (%),[3],1% and 4%
same,Total Cell Count,[3],235 and 125
same,Population Apoptotic (%),[4],76% and 100%
same,Population Fragmented Nuclei (%),[4],27% and 17%
same,Population Healthy Nuclei (%),[4],61% and 76%
same,Population Hoechst High Intensity Objects (%),[4],3% and 0%
same,Population Membrane Permeable-Phenotype (%),[4],6%
same,Population Mitochondria Different-Phenotype (%),[4],2%
same,Population Mitotic Cells (%),[4],23% and 0%
same,Population Normal (%),[4],96% and 99%
same,Population Pyknosed Nuclei (%),[4],10% and 5%
same,Population Tubulin-Different-Phenotype (%),[4],1% and 5%
same,Total Cell Count,[4],285 and 152
same,Population Apoptotic (%),[5],85% and 100%
same,Population Fragmented Nuclei (%),[5],19% and 17%
same,Population Healthy Nuclei (%),[5],74% and 79%
same,Population Hoechst High Intensity Objects (%),[5],2% and 4%
same,Population Membrane Permeable-Phenotype (%),[5],3% and 7%
same,Population Mitochondria Different-Phenotype (%),[5],1% and 3%
same,Population Mitotic Cells (%),[5],15% and 0%
same,Population Normal (%),[5],97% and 95%
same,Population Pyknosed Nuclei (%),[5],5% and 2%
same,Population Tubulin-Different-Phenotype (%),[5],2% and 5%
same,Total Cell Count,[5],344 and 167
same,Population Apoptotic (%),[6],91% and 100%
same,Population Fragmented Nuclei (%),[6],19% and 18%
same,Population Healthy Nuclei (%),[6],71% and 74%
same,Population Hoechst High Intensity Objects (%),[6],2%
same,Population Membrane Permeable-Phenotype (%),[6],5% and 8%
same,Population Mitochondria Different-Phenotype (%),[6],1% and 4%
same,Population Mitotic Cells (%),[6],8% and 0%
same,Population Normal (%),[6],97%
same,Population Pyknosed Nuclei (%),[6],9% and 6%
same,Population Tubulin-Different-Phenotype (%),[6],2% and 3%
same,Total Cell Count,[6],385 and 236
